In brackets after ≈: the same amount, converted by molar mass. Activity calls are given as the source filed them. The rule behind the calls is not given here.
Legend:
Rattus norvegicus [1] = assay: Antiinflammatory activity in CD rat assessed as inhibition of LPS-stimulated TNFalpha production at 30 mg/kg, po administered 1 hr prior LPS challenge measured after 90 mins by ELISA; type: functional
Procedure, shortened: (§1)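 Acute PK-PD model in rats: compound given by oral gavage at 10 or 30 mg/kg, then lipopolysaccharide injected, and plasma TNF-alpha release measured.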

Mus musculus [2] = assay: Antifibrotic activity in bleomycin-induced C57B1/6 mouse model assessed as inhibition of monocytes in bronchoalveolar lavage at 25 to 150 mg/kg, po bid administered 2 hrs prior bleomycin induction for 13 days; type: functional, organism-based; conditions: Lung
Procedure, shortened: (§2)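 Mice received oral doses prophylactically at 25, 50, 100 and 150 mg/kg before bleomycin instillation, then twice daily for 13 days. White blood cells, monocytes and lymphocytes were counted in bronchoalveolar lavage, and lung fibrosis was scored, each against a vehicle control.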

[3] = AUC in rat at 2 mg/kg, iv; type: ADME, organism-based; set-up: dose 2 mg/kg, route intravenous; conditions: plasma
Procedure, shortened: (§3)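 Rats dosed intravenously at 2 mg/kg in a solution of 5% DMA and 30% PEG 400.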

[4] = biological target: Mitogen-activated protein kinase 14 (Homo sapiens, UniProt Q16539); assay: Inhibition of p38alpha using myelin basic protein as substrate preincubated for 15 mins prior ATP addition measured after 60 mins by scintillation counting
Sequence of Mitogen-activated protein kinase 14 (Q16539 whole entry): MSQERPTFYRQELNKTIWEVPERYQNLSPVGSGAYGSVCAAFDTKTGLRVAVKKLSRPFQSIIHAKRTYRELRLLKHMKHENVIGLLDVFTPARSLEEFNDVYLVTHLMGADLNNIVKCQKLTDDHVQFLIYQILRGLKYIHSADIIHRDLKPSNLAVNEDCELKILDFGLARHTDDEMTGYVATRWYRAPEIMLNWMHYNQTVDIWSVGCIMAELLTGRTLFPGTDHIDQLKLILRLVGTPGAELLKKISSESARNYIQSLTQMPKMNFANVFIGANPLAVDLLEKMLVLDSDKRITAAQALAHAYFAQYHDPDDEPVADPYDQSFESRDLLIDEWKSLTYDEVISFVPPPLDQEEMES

[5] = Oral bioavailability in cynomolgus monkey at 10 mg/kg; type: ADME, organism-based, Macaca fascicularis; conditions: in vivo
Procedure, shortened: (§4)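 Oral dose of 10 mg/kg given as a suspension in aqueous 0.5% CMC/0.25% Tween 80. Plasma AUC, Cmax and Tmax were taken from the oral arm. Bioavailability was derived against the intravenous arm in the same species.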

[6] = Cmax in dog at 10 mg/kg, po; type: ADME, organism-based, Canis lupus familiaris; set-up: dose 10 mg/kg, route oral; conditions: in vivo; procedure, shortened: as §4
Mus musculus [7] = assay: Antifibrotic activity in bleomycin-induced C57B1/6 mouse model assessed as inhibition of white blood cells in bronchoalveolar lavage at 25 to 150 mg/kg, po bid administered 2 hrs prior bleomycin induction for 13 days; type: functional, organism-based; conditions: Lung; procedure, shortened: as §2
[8] = Cmax in cynomolgus monkey at 10 mg/kg, po; type: ADME, organism-based, Macaca fascicularis; set-up: dose 10 mg/kg, route oral; conditions: in vivo; procedure, shortened: as §4
Cytochrome P450 3A4 = Cytochrome P450 3A4 (Homo sapiens, UniProt P08684); assay: Inhibition of CYP3A4; type: ADME
Sequence of Cytochrome P450 3A4 (P08684 whole entry): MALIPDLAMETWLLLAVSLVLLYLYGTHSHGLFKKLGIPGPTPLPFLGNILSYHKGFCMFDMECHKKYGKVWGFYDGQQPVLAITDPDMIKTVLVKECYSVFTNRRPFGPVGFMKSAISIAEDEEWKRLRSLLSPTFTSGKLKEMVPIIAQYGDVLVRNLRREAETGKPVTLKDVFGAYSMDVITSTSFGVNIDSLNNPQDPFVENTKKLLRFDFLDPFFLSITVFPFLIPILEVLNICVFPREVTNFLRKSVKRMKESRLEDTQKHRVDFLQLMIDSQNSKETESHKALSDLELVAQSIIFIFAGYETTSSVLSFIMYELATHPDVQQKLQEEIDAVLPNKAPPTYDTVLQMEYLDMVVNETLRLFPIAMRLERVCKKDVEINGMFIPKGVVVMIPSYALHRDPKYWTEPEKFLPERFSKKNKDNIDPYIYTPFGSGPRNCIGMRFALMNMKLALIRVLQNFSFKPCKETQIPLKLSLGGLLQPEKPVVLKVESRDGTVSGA

Canis familiaris [9] = assay: AUC in dog at 10 mg/kg, po; type: ADME, organism-based, Canis lupus familiaris, Plasma; set-up: dose 10 mg/kg, route oral; conditions: in vivo; procedure, shortened: as §4
[10] = Clearance in dog at 1 mg/kg, iv; type: ADME, organism-based, Canis lupus familiaris; set-up: dose 1 mg/kg, route intravenous; conditions: in vivo
[11] = Dissociation constant, pKa of the compound; type: physicochemical
Rattus norvegicus [12] = assay: Antiinflammatory activity in CD rat assessed as inhibition of LPS-stimulated TNFalpha production at 10 mg/kg, po administered 1 hr prior LPS challenge measured after 90 mins by ELISA; type: functional; procedure, shortened: as §1
Mus musculus [13] = assay: Antifibrotic activity in bleomycin-induced C57B1/6 mouse model assessed as reduction in lung fibrosis score at 25 to 150 mg/kg, po bid administered 2 hrs prior bleomycin induction for 13 days; type: functional; set-up: scale not given: the % may be the effect or the level left; conditions: dose mg/kg 25-150; procedure, shortened: as §2
[14] = Cmax in rat at 10 mg/kg, po; type: ADME, organism-based; set-up: dose 10 mg/kg, route oral; conditions: in vivo; procedure, shortened: as §4
[15] = Mean residence time in cynomolgus monkey at 1 mg/kg, iv; type: ADME, organism-based, Macaca fascicularis; set-up: dose 1 mg/kg, route intravenous; conditions: in vivo
Procedure, shortened: (§5)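 Intravenous dose of 1 mg/kg given to monkeys in a solution of 5% DMA and 95% isotonic citrate buffer (50 mM, pH 5.0).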

[16] = AUC in cynomolgus monkey at 10 mg/kg, po; type: ADME, organism-based, Macaca fascicularis; set-up: dose 10 mg/kg, route oral; conditions: plasma; procedure, shortened: as §4
[17] = Solubility in simulated intestinal fluid; type: physicochemical
Mus musculus [18] = assay: Antifibrotic activity in bleomycin-induced C57B1/6 mouse model assessed as inhibition of lymphocytes in bronchoalveolar lavage at 25 to 150 mg/kg, po bid administered 2 hrs prior bleomycin induction for 13 days; type: functional, organism-based; conditions: Lung; procedure, shortened: as §2
[19] = Mean residence time in dog at 1 mg/kg, iv; type: ADME, organism-based, Canis lupus familiaris; set-up: dose 1 mg/kg, route intravenous; conditions: in vivo
Rattus norvegicus [20] = assay: Toxicity in rat assessed as histological changes at 90 mg/kg, po qd for 4 days; type: organism-based; set-up: dose 90 mg/kg, route oral; conditions: in vivo, 96 h
Procedure, shortened: (§6)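 Male rats dosed once daily for 4 days by oral gavage with suspensions in aqueous CMC at 30, 90 and 300 mg/kg. Adverse observations were recorded and histology examined.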

[21] = Mean residence time in rat at 2 mg/kg, iv; type: ADME, organism-based; set-up: dose 2 mg/kg, route intravenous; conditions: in vivo; procedure, shortened: as §3
Canis familiaris [22] = assay: Oral bioavailability in dog at 10 mg/kg; type: ADME, organism-based, Canis lupus familiaris; conditions: in vivo; procedure, shortened: as §4
[23] = AUC in rat at 10 mg/kg, po; type: ADME, organism-based; set-up: dose 10 mg/kg, route oral; conditions: plasma; procedure, shortened: as §4
[24] = Oral bioavailability in rat; type: ADME, organism-based; conditions: in vivo
Canis familiaris [25] = assay: AUC in dog at 1 mg/kg, iv; type: ADME, organism-based, Canis lupus familiaris, Plasma; set-up: dose 1 mg/kg, route intravenous; conditions: in vivo
[26] = Clearance in rat at 2 mg/kg, iv; type: ADME, organism-based; set-up: dose 2 mg/kg, route intravenous; conditions: in vivo; procedure, shortened: as §3
[27] = biological target: Mitogen-activated protein kinase 3 (Homo sapiens, UniProt P27361); assay: Inhibition of ERK1
Sequence of Mitogen-activated protein kinase 3 (P27361 whole entry): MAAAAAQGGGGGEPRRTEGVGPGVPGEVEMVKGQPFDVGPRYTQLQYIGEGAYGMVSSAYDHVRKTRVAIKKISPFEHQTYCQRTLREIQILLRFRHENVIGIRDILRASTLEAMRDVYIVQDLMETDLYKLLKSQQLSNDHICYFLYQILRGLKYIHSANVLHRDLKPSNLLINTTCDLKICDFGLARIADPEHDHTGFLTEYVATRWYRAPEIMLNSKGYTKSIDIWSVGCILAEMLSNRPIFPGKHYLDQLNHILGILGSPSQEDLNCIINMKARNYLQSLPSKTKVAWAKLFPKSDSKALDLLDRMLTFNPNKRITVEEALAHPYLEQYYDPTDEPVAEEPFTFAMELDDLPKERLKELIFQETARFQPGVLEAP

[28] = Volume of distribution at steady state in dog at 1 mg/kg, iv; type: ADME, organism-based, Canis lupus familiaris; set-up: dose 1 mg/kg, route intravenous; conditions: in vivo, read-out: Vdss
Mus musculus [29] = assay: Antifibrotic activity in bleomycin-induced C57B1/6 mouse model assessed as reduction in lung fibrosis score compound po bid administered 2 hrs prior bleomycin induction for 13 days; type: functional, organism-based; procedure, shortened: as §2
[30] = AUC in cynomolgus monkey at 1 mg/kg, iv; type: ADME, organism-based, Macaca fascicularis; set-up: dose 1 mg/kg, route intravenous; conditions: plasma; procedure, shortened: as §5
[31] = Tmax in rat at 10 mg/kg, po; type: ADME, organism-based; set-up: dose 10 mg/kg, route oral; conditions: in vivo; procedure, shortened: as §4
[32] = Tmax in cynomolgus monkey at 10 mg/kg, po; type: ADME, organism-based, Macaca fascicularis; set-up: dose 10 mg/kg, route oral; conditions: in vivo; procedure, shortened: as §4
[33] = Volume of distribution at steady state in rat at 2 mg/kg, iv; type: ADME, organism-based; set-up: dose 2 mg/kg, route intravenous; conditions: in vivo, read-out: Vdss; procedure, shortened: as §3
Cytochrome P450 2D6 = Cytochrome P450 2D6 (Homo sapiens, UniProt P10635); assay: Inhibition of CYP2D6; type: ADME
Sequence of Cytochrome P450 2D6 (P10635 whole entry): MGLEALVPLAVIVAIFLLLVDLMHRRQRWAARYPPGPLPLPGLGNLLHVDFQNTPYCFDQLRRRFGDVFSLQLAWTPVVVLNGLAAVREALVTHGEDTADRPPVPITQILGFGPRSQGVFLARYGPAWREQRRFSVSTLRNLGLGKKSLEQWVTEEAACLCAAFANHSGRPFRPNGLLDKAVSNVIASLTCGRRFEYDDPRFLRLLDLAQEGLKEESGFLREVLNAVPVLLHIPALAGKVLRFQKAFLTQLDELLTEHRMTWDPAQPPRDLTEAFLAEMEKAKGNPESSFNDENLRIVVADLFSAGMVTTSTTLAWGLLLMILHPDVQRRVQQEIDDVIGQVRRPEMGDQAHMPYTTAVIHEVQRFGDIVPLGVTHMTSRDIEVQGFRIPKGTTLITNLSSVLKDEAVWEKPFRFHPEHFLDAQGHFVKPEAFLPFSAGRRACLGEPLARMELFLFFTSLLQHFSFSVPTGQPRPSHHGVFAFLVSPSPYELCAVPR

Salmonella typhimurium = assay: Mutagenic activity in Salmonella Typhimurium by Ames test; type: toxicity, organism-based; conditions: salmonella enterica subsp. enterica serovar typhimurium
[34] = Oral bioavailability in rat at 10 mg/kg; type: ADME, organism-based; conditions: in vivo; procedure, shortened: as §4
[35] = Lipophilicity, log D of the compound; type: physicochemical; conditions: octanol/water
Rattus norvegicus [36] = assay: Toxicity in rat assessed as adverse effects at 90 mg/kg, po qd for 4 days; type: organism-based; set-up: dose 90 mg/kg, route oral; conditions: in vivo, 96 h; procedure, shortened: as §6
[37] = Tmax in dog at 10 mg/kg, po; type: ADME, organism-based, Canis lupus familiaris; set-up: dose 10 mg/kg, route oral; conditions: in vivo; procedure, shortened: as §4
[38] = Volume of distribution at steady state in cynomolgus monkey at 1 mg/kg, iv; type: ADME, organism-based, Macaca fascicularis; set-up: dose 1 mg/kg, route intravenous; conditions: in vivo, read-out: Vdss; procedure, shortened: as §5
[39] = Clearance in cynomolgus monkey at 1 mg/kg, iv; type: ADME, organism-based, Macaca fascicularis; set-up: dose 1 mg/kg, route intravenous; conditions: in vivo; procedure, shortened: as §5

## O[C@H]1CC[C@H](Nc2ncc3nc(Nc4c(F)cc(F)cc4F)n([C@H]4CCOC4)c3n2)CC1 [TANZISERTIB]
Rattus norvegicus [1]
  inhibition in vivo at 30 mg/kg: 77%
Mus musculus [2]
  inhibition: Active
[3]
  AUC: 1.9 µM·h
[4]
  IC50: 3400 nM
[5]
  bioavailability: 77%
[6]
  Cmax: 7.2 µM
Mus musculus [7]
  inhibition: Active
[8]
  Cmax: 11 µM
Cytochrome P450 3A4
  inhibition (INH): Not Active
Canis familiaris [9]
  AUC: 86 µM·h
[10]
  clearance: 3.4 mL/min/kg
[11]
  pKa: 5.47
Rattus norvegicus [12]
  inhibition in vivo at 10 mg/kg: 23%
Mus musculus [13]
  Activity: 18%
[14]
  Cmax: 0.7 µM
[15]
  MRT: 10 h
[16]
  AUC: 100 µM·h
[17]
  solubility: 780 µg/mL (≈ 1740 µM)
Mus musculus [18]
  inhibition: Active
[19]
  MRT: 7.3 h
Rattus norvegicus [20]
  Activity: Non-toxic
[21]
  MRT: 0.7 h
Canis familiaris [22]
  F: 27%
[23]
  AUC: 3.1 µM·h
[24]
  bioavailability: 30%
Canis familiaris [25]
  AUC: 11 µM·h
[26]
  clearance: 39 mL/min/kg
[27]
  IC50: 480 nM
[28]
  Vd: 1.5 L/kg
Mus musculus [29]
  Activity: Dose-dependent effect
[30]
  AUC: 13 µM·h
[31]
  Tmax: 1.5 h
[32]
  Tmax: 1.3 h
[33]
  Vd: 1.7 L/kg
Cytochrome P450 2D6
  inhibition (INH): Not Active
Salmonella typhimurium
  Activity: Non-toxic
[34]
  bioavailability: 30%
[35]
  logD: 1.93
Rattus norvegicus [36]
  Activity: Non-toxic
[37]
  Tmax: 2.5 h
[38]
  Vd: 1.6 L/kg
[39]
  clearance: 2.9 mL/min/kg

— ChEMBL document CHEMBL1949521, “Discovery of CC-930, an orally active anti-fibrotic JNK inhibitor” (Bioorg Med Chem Lett, 2012)
